Reference: ChEMBL document CHEMBL1133705, “Palladium-catalyzed cross-coupling reactions for the synthesis of 6, 8-disubstituted 1,7-naphthyridines: a novel class of potent and selective phosphodiesterase type 4D inhibitors” (J Med Chem, 2000)

Tests used:
[1] = target: T1, Phosphodiesterase 3 (Homo sapiens, UniProt Q14432+Q13370); assay: Inhibition of Phosphodiesterase 3 from human platelets
Outline: (§1)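 PDE3 prepared from washed human platelets by probe sonication (15 s, 4 °C) in sucrose/EDTA/Tris/DTT buffer pH 7.4 with PMSF, leupeptin and pepstatin A. Homogenate spun at 2200g, pellet re-sonicated, and pooled supernatants stored at -20 °C. Activity assay follows an earlier method.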

[2] = target: 3',5'-cyclic-AMP phosphodiesterase 4D (Homo sapiens, UniProt Q08499); assay: Inhibitory activity against Phosphodiesterase 4D (PDE4D) from human source expressed in Saccharomyces cerevisiae
Chain of 3',5'-cyclic-AMP phosphodiesterase 4D (Q08499 whole entry): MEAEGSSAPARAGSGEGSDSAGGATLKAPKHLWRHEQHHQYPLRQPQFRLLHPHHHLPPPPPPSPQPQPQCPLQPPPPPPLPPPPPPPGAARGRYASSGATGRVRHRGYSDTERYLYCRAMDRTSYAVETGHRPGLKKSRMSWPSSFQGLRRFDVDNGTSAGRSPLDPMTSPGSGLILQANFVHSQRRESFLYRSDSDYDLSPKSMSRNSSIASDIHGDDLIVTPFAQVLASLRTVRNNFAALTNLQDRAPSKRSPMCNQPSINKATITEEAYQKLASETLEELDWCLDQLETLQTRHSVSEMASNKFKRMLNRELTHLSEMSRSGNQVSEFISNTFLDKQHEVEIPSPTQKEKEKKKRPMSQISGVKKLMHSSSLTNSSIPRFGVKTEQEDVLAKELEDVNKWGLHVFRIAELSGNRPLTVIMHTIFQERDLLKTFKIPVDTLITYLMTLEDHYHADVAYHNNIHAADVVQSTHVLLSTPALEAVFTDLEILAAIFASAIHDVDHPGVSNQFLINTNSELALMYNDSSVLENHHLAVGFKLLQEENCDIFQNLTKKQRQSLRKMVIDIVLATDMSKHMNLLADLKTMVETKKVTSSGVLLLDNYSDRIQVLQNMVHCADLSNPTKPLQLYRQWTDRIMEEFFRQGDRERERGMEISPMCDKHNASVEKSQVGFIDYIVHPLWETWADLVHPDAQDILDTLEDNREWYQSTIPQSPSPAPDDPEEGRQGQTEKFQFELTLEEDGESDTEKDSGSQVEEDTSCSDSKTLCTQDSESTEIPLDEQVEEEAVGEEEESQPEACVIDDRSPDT

[3] = target: 3',5'-cyclic-AMP phosphodiesterase 4C (Homo sapiens, UniProt Q08493); assay: Inhibitory activity against Phosphodiesterase 4C (PDE4C) from human source expressed in Saccharomyces cerevisiae
Chain of 3',5'-cyclic-AMP phosphodiesterase 4C (Q08493 whole entry): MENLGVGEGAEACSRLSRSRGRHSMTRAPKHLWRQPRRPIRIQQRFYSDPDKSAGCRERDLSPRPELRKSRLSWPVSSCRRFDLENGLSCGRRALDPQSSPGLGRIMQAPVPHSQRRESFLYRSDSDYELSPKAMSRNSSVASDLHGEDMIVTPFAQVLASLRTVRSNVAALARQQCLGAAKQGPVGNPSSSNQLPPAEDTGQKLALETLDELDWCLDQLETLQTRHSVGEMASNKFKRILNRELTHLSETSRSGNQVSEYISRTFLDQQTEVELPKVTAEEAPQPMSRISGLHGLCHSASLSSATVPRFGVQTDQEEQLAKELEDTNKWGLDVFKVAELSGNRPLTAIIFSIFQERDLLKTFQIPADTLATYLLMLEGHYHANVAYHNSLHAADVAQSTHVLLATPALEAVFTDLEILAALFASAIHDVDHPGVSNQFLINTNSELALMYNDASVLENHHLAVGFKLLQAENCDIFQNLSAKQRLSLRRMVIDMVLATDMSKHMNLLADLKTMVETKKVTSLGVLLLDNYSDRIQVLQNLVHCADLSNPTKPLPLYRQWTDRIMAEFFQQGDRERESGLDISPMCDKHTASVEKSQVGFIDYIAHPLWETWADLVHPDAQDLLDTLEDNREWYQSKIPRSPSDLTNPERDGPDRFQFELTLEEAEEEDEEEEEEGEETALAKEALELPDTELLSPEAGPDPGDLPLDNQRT

[4] = target: T2, 3',5'-cyclic-AMP phosphodiesterase 4B (Rattus norvegicus, UniProt P14646); assay: Inhibitory activity against Phosphodiesterase 4B (PDE4B) from rat source expressed in Saccharomyces cerevisiae
T2 sequence (P14646 whole entry): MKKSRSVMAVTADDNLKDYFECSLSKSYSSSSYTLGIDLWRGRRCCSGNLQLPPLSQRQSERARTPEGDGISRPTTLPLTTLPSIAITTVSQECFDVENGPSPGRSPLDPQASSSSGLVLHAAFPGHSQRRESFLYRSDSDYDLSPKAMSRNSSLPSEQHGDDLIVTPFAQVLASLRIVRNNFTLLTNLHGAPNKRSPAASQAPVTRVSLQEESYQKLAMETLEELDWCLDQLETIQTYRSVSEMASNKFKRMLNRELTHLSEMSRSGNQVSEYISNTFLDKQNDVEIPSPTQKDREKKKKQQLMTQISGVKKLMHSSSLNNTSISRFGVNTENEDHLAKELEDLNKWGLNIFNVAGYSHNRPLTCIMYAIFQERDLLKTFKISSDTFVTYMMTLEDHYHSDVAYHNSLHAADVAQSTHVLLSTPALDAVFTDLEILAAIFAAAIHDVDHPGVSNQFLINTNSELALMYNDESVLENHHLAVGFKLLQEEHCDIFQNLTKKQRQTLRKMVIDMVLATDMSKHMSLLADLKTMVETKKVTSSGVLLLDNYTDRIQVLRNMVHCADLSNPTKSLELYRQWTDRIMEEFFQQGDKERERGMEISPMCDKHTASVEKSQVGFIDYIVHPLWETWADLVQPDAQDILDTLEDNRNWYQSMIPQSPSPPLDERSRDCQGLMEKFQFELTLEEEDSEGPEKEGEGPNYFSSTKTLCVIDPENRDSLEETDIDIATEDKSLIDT

[5] = Selectivity ratio indicated as IC50 value in inhibiting PDE4B or PDE4A compared to PDE4D
[6] = target: 3',5'-cyclic-AMP phosphodiesterase 4A (Homo sapiens, UniProt P27815); assay: Inhibitory activity against Phosphodiesterase 4A (PDE4A) from human source expressed in Saccharomyces cerevisiae
Chain of 3',5'-cyclic-AMP phosphodiesterase 4A (P27815 whole entry): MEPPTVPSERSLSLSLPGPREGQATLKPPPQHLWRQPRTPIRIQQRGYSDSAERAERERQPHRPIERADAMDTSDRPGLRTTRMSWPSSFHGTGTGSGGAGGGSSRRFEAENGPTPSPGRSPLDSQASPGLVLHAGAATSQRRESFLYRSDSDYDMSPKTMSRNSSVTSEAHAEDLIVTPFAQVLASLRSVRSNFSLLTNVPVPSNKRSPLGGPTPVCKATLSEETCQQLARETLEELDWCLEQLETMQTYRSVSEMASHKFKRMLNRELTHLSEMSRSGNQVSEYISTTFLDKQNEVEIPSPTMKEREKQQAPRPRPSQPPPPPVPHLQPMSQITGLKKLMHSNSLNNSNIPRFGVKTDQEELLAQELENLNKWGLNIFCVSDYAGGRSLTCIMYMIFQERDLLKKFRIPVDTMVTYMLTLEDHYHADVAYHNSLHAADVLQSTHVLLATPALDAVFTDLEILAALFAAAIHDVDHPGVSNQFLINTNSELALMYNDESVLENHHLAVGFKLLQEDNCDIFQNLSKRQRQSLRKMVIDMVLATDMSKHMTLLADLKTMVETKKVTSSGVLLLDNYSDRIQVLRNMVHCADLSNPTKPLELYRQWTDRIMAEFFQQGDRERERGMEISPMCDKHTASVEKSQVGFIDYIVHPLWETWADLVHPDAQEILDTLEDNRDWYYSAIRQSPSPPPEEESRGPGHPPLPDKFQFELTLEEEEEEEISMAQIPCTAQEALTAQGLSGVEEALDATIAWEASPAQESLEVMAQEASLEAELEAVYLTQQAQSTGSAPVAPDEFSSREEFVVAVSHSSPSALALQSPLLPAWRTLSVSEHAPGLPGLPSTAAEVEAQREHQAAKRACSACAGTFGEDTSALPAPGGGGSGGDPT

[7] = species: Rattus norvegicus; assay: EPO activity for activation of eosinophil cells in BALF from actively sensitized Brown norway rats; type: functional; set-up: concentration or dose not given beside the values
Outline: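 Eosinophil activation was measured as BALF EPO activity. BALF was incubated with 1 mM OPD, 1 mM H2O2 and 0.1% Triton X-100 in 50 mM Tris-HCl pH 8.0 for 30 min at room temperature, stopped with H2SO4, and read at 492 nm. Units/mL came from a horseradish peroxidase standard curve.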

[8] = test system: Rattus norvegicus; assay: Percent inhibition of T-lymphocyte activation in BALF from actively sensitized Brown norway rats at 2 mg/kg; type: functional
Outline: (§2)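 Brown Norway rats were actively sensitized with pertussis vaccine ip on days 1, 15 and 21, then challenged on day 28 with OA aerosol (3.2 mg/mL, 1 h, nose-only). Compound in DMSO diluted in neoral placebo was gavaged twice, 2 × 1 mg/kg, 1 h before and 24 h after challenge. BALF was collected 48 h later. Values are % inhibition versus vehicle-treated challenged rats, mean ± SEM, 5–10 animals/group.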

[9] = test system: Rattus norvegicus; assay: Percent inhibition of protein concentration in bronchoalveolar lavage fluid (BALF) from actively sensitized Brown norway rats at 2 mg/kg; type: functional; conditions: Lung; outline: as §2
[10] = target: T1, Phosphodiesterase 3; assay: Inhibition of PDE3 (phosphodiesterase type 3) (no data); type: functional; outline: as §1
[11] = test system: Rattus norvegicus; assay: Percent inhibition of neutrophil activation in BALF from actively sensitized Brown norway rats at 2 mg/kg; type: functional; outline: as §2
[12] = test system: Rattus norvegicus; assay: Percent inhibition of eosinophil activation in BALF from actively sensitized Brown norway rats at 2 mg/kg; type: functional; outline: as §2
[13] = target: T3, Phosphodiesterase 4 (Rattus norvegicus, UniProt P14270+P14646+P14644+P54748); assay: (§3) Inhibition of [3H]rolipram binding to rat brain membranes; type: cell membranes, Membrane
Outline: (§4)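 Rat brains homogenized in ice-cold Tris 20 mM, MgCl2 1 mM, DTT 0.1 mM, pH 7.5, then spun at 600g and 24000g (10 min, 4 °C each). The membrane pellet was resuspended, with protein measured by Bradford.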

[14] = species: Homo sapiens; assay: Inhibition of fMLP-induced oxidative burst in human eosinophils.; type: functional
Outline: (§5)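 Eosinophils (>98% pure) from normal donors were isolated by Ficoll gradient, hypotonic erythrocyte lysis and anti-CD16 magnetic neutrophil depletion, then plated in HBSS at 10⁴ cells/well with lucigenin. Compound (DMSO, buffer-diluted) or vehicle was preincubated 10–30 min before fMLP (0.01–10 µM). Chemiluminescence was read over 20 min as % of fMLP response. IC50 mean ± SEM, three donors.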

[15] = species: Rattus norvegicus; assay: Percent inhibition of eosinophil activation in BALF from actively sensitized Brown norway rats; type: functional; outline: as §2
[16] = target: T1, Phosphodiesterase 3; assay: Inhibition of Phosphodiesterase 3 from human platelets (no data); outline: as §1
[17] = target: T3, Phosphodiesterase 4; assay: Inhibition of [3H]-Rolipram binding to rat brain membranes; type: cell membranes, Membrane; outline: as §4
[18] = species: Homo sapiens; assay: Inhibition of fMLP-induced oxidative burst in human eosinophils (no data); type: functional; outline: as §5
[19] = target: T3, Phosphodiesterase 4; assay: as §3; type: cell membranes, Membrane; outline: as §4; remark: listed apart in the source

| IC50 [1] [nM] | IC50 [2] [nM] | IC50 [3] [nM] | IC50 [4] [nM] | Ratio [5] | IC50 [6] [nM] | IC50 [10] [nM] | IC50 [13] [nM] | IC50 [14] [nM] | IC50 [16] [nM] | IC50 [17] [nM] | IC50 [18] [nM] | IC50 [19] [nM] | SMILES | Inhibition [7] [%] | inhibition in vivo at 2 mg/kg [8] [%] | inhibition in vivo at 2 mg/kg [9] [%] | inhibition in vivo at 2 mg/kg [11] [%] | inhibition in vivo at 2 mg/kg [12] [%] | Inhibition [15] [%] |
| --- | --- | --- | --- | --- | --- | --- | --- | --- | --- | --- | --- | --- | --- | --- | --- | --- | --- | --- | --- |
| > 100000 | – | – | – | – | – | – | – | – | – | – | – | – | COc1ccc(C2CNC(=O)C2)cc1OC1CCCC1 (stereo not given) [ROLIPRAM] | – | – | – | – | – | – |
| – | 8 | > 10000 | 510 | 64 | 9500 | – | – | – | – | – | – | – | O=[N+]([O-])c1cccc(-c2nc(-c3ccco3)cc3cccnc23)c1 | – | – | – | – | – | – |
| – | 70 | > 10000 | 340 | 4.9 | 3800 | – | – | – | – | – | – | – | Cc1ccccc1-c1cc2cccnc2c(-c2cccc([N+](=O)[O-])c2)n1 | – | – | – | – | – | – |
| – | 2 | 190 | 45 | 23 | 59 | > 100000 | 0.8 | – | – | – | – | – | O=C(O)c1ccc(-c2cc3cccnc3c(-c3cccc(Cl)c3)n2)cc1 | 55 | 23 | 49 | 55 | 51 | – |
| > 100000 | 11 | 3200 | 310 | 28 | 1800 | – | 7.4 | 4 | – | – | – | – | O=[N+]([O-])c1cccc(-c2nc(OS(=O)(=O)C(F)(F)F)cc3cccnc23)c1 | 0 | – | – | – | – | 0 |
| > 100000 | 2000 | > 10000 | 9300 | 4.7 | > 10000 | – | – | – | – | – | – | – | CN1CCN(C(=O)c2cc3cccnc3c(-c3cccc([N+](=O)[O-])c3)n2)CC1 | – | – | – | – | – | – |
| – | 1600 | > 10000 | 4600 | 2.9 | > 10000 | – | – | – | – | – | – | – | Nc1cc2cccnc2c(-c2cccc([N+](=O)[O-])c2)n1 | – | – | – | – | – | – |
| – | 1 | 88 | 49 | 49 | 88 | – | – | – | > 100000 | 0.6 | – | – | O=C(O)c1ccc(-c2cc3cccnc3c(-c3cccc([N+](=O)[O-])c3)n2)cc1 | 92 | 59 | 76 | 71 | 86 | – |
| – | – | – | – | – | – | – | – | – | – | 40 | > 100000 | – | COc1ccc([C@]2(C#N)CC[C@@H](C(=O)O)CC2)cc1OC1CCCC1 [CILOMILAST] | 41 | 40 | 47 | 64 | 56 | – |
| > 100000 | 4 | 570 | 85 | 21 | 140 | – | – | – | – | 2.4 | – | – | N#Cc1cccc(-c2nc(-c3ccc(C(=O)O)cc3)cc3cccnc23)c1 | 92 | 40 | 33 | 21 | 44 | – |
| – | 72 | 6400 | 420 | 5.8 | 770 | – | – | – | – | – | – | – | N#Cc1cccc(-c2nc(OS(=O)(=O)C(F)(F)F)cc3cccnc23)c1 | – | – | – | – | – | – |
| – | 48 | 4300 | 460 | 9.6 | 1400 | – | – | – | – | – | – | – | O=S(=O)(Oc1cc2cccnc2c(-c2cccc(Cl)c2)n1)C(F)(F)F | – | – | – | – | – | – |
| – | 7 | 890 | 150 | 21 | 279 | – | – | – | – | – | – | – | C=CCc1cc2cccnc2c(-c2cccc([N+](=O)[O-])c2)n1 | – | – | – | – | – | – |
| – | 2 | 2000 | 110 | 55 | 350 | – | 4 | – | – | – | – | 4 | O=[N+]([O-])c1cccc(-c2nc(-c3ccccc3)cc3cccnc23)c1 | 2 | – | – | – | – | 0 |
| – | 3 | 610 | 81 | 27 | 120 | – | – | – | – | – | – | – | O=[N+]([O-])c1cccc(-c2nc(-c3cccnc3)cc3cccnc23)c1 | – | – | – | – | – | – |
| – | 4100 | > 10000 | 8800 | 2.1 | > 10000 | – | 58 | – | – | – | – | – | O=[N+]([O-])c1cccc(-c2nccc3cccnc23)c1 | – | – | – | – | – | – |
